These results are taken from article PMC5801548 (Bioconjugate chemistry, 2017).

One assay relates to P. aeruginosa ATCC 27853. Description: Disk diffusion assay. The following applies: Pa ATCC 27853, 20 μg on blank disc (Ø = 0.6 cm), 24 h. Type of assay: cell-based. In a few lines: (§1)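 The test compound (20 µg) was loaded onto a blank 0.6 cm disc and placed on an agar plate inoculated with the bacterium. The plate was incubated for 24 h, and the diameter of the bacteria-free zone around the disc was measured in cm. Saline was included as a control.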
For orientation: In agar diffusion tests the substance spreads into inoculated agar from a disc or well.

In assay [1] the test system is A. baumannii ATCC 19606. The assay is described as follows: Disk diffusion assay. Type of assay: cell-based. The following applies: Ab ATCC 19606, 20 μg on blank disc (Ø = 0.6 cm), 24 h. In a few lines:
as §1

A further assay deals with Ab ATCC 19606. Conditions: broth microdilution, mass basis; data with * ref [21]; cited from earlier work. In general terms: In broth dilution the organism is exposed to a series of concentrations in liquid medium.
Assay [2] concerns A. baumannii ATCC 19606. The assay is described as follows: Time-kill study. The following applies: 4 × MIC (mass based; higher value where MIC is a range). It is filed as cell-based.

Consider colistin, for which the “Diameter of Zone of Inhibition (ZOI)” value in the assay with P. aeruginosa ATCC 27853 and with A. baumannii ATCC 19606 [1] was 1.8 cm each time. Further, in the assay on Ab ATCC 19606, the “Minimum inhibitory concentration against Ab ATCC 19606 (MIC)” value is reported as 1* mg/L.
Turning to colistin methanesulfonate [CMS], the “Diameter of Zone of Inhibition (ZOI)” value came to 1.7 cm in the assay with P. aeruginosa ATCC 27853 and 1.8 cm in the assay on A. baumannii ATCC 19606 [1]. For the same substance, the “Time to inhibit the growth of bacteria to levels approaching the detection limit” value in the assay with A. baumannii ATCC 19606 [2] was “around 6 h”. Further, the “Minimum inhibitory concentration against Ab ATCC 19606 (MIC)” value in the assay with Ab ATCC 19606 is 16* mg/L.
